Experimental data as given in ChEMBL document CHEMBL1914330 (Eur J Med Chem, 2011).
The source made the active and inactive calls. No cut-off for these calls is given here.

Experiments:
CCRF-CEM [1] = assay: Antiproliferative activity against human CEM cells after 2 days by coulter counter analysis; type: functional, cell-based; settings: 48 h
Outline: (§1)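 Cells suspended at 300,000–500,000 cells/mL and mixed 1:1 with diluted compound. Incubated at 37 °C for two days, then counted with a Coulter counter. IC50 is the concentration inhibiting proliferation by 50%, as mean ± SE from dose-response curves of at least three independent experiments.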

L1210 = assay: Antiproliferative activity against mouse L1210 cells after 2 days by coulter counter analysis; type: functional, cell-based; settings: L1210, 48 h; outline: as §1
FM3A = assay: Antiproliferative activity against mouse FM3A cells after 2 days by coulter counter analysis; type: functional, cell-based; settings: 48 h
HeLa = assay: Antiproliferative activity against human HeLa cells after 2 days by coulter counter analysis; type: functional, cell-based; settings: 48 h; outline: as §1
Bos taurus = species on record: Bos taurus; assay: Inhibition of bovine brain tubulin polymerization at 20 uM after 20 mins by turbidimetry
Outline: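 Purified bovine brain tubulin at 10 µM was preincubated with compound in glutamate buffer at 30 °C, then cooled to 0 °C and GTP added. Samples were warmed to 30 °C in a recording spectrophotometer and assembly followed by turbidity.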

MOLT-4 = assay: Antiproliferative activity against human MOLT4 cells after 2 days by coulter counter analysis; type: functional, cell-based; settings: MOLT-4, 48 h
CCRF-CEM [2] = assay: Antiproliferative activity against human CEM cells after 72 hrs by MTT assay; type: functional, cell-based
Outline: (§2)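 Cells seeded at 8 × 10³ per well in complete medium and exposed to a range of compound concentrations at 37 °C for 72 h. Viability read by MTT test. IC50 taken as the concentration inhibiting proliferation by 50%.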

[3] = Antiproliferative activity against human vinblastine-resistant CEM/VBL100 cells after 72 hrs by MTT assay; type: functional, cell-based; settings: CEM/VBL100, 72 h; outline: as §2
[4] = Antiproliferative activity against human taxol-resistant A549-T12 cells after 72 hrs by MTT assay; type: functional, cell-based; settings: A549, 72 h; outline: as §2

inhibition (Bos taurus) | IC50 (CCRF-CEM [2]) [µM] | Structure (SMILES) | IC50 (CCRF-CEM [1]) [µM] | IC50 (L1210) [µM] | IC50 (FM3A) [µM] | IC50 (HeLa) [µM] | IC50 (MOLT-4) [µM] | IC50 [3] [µM] | IC50 [4] [µM]
inactive |  | COc1cc(C(=O)c2sc(N)nc2N)cc(OC)c1OC | 42 | 48 | 63 | 31 |  |  | 
 |  | COc1ccc(/C=C\c2cc(OC)c(OC)c(OC)c2)cc1O [COMBRETASTATIN A4] | 0.002 | 0.003 |  | 0.002 |  |  | 
inactive |  | COc1cc(C(=O)c2sc(N(C)C)nc2N)cc(OC)c1OC | 11 | 11 | 12 | 8.2 |  |  | 
 |  | COc1ccc(C(=O)c2sc(N3CCCC3)nc2N)cc1 | > 200 | > 200 | > 200 | > 200 | > 200 |  | 
 | 0.004 | CC[C@]1(O)C[C@@H]2CN(CCc3c([nH]c4ccccc34)[C@@](C(=O)OC)(c3cc4c(cc3OC)N(C)[C@H]3[C@@](O)(C(=O)OC)[C@H](OC(C)=O)[C@]5(CC)C=CCN6CC[C@]43[C@@H]65)C2)C1 [VINBLASTINE] |  |  |  |  |  | 0.23 | 
 |  | COc1ccc(C(=O)c2sc(N3CCCC3)nc2N)cc1OC | 19 | 60 | 112 | 36 | 31 |  | 
 |  | COc1cc(C(=O)c2sc(N(C)Cc3ccccc3)nc2N)cc(OC)c1OC | > 200 | > 200 | > 200 | > 200 | > 200 |  | 
 |  | CCCCN(C)c1nc(N)c(C(=O)c2cc(OC)c(OC)c(OC)c2)s1 | 42 | 53 | 47 | 31 | 32 |  | 
inactive |  | CCN(CC)c1nc(N)c(C(=O)c2cc(OC)c(OC)c(OC)c2)s1 | 78 | 62 | 115 | 38 |  |  | 
 |  | Nc1nc(N2CCCC2)sc1C(=O)c1ccccc1 | > 200 | > 200 | > 200 | > 200 | > 200 |  | 
 |  | Nc1nc(N2CCCC2)sc1C(=O)c1ccc(Br)cc1 | > 200 | > 200 | > 200 | > 200 | > 200 |  | 
 |  | COc1ccccc1C(=O)c1sc(N2CCCC2)nc1N | 171 | > 200 | > 200 | 185 | > 200 |  | 
inactive |  | COc1cc(C(=O)c2sc(N3CCCCC3)nc2N)cc(OC)c1OC | 22 | 43 | 39 | 11 | 16 |  | 
inactive |  | COc1cc(C(=O)c2sc(N3CCOCC3)nc2N)cc(OC)c1OC | 25 | 38 | 24 | 8.8 | 22 |  | 
 |  | Nc1nc(N2CCCC2)sc1C(=O)c1ccc(Cl)cc1 | > 200 | > 200 | > 200 | > 200 | > 200 |  | 
 |  | CC(=O)O[C@H]1C(=O)[C@@]2(C)[C@H]([C@H](OC(=O)c3ccccc3)[C@]3(O)C[C@H](OC(=O)[C@H](O)[C@@H](NC(=O)c4ccccc4)c4ccccc4)C(C)=C1C3(C)C)[C@]1(OC(C)=O)CO[C@@H]1C[C@@H]2O [PACLITAXEL] |  |  |  |  |  |  | 0.075
 |  | COc1cccc(C(=O)c2sc(N3CCCC3)nc2N)c1 | > 200 | > 200 | > 200 | > 200 | > 200 |  | 
